Assays:
[1] = target: Carbonic anhydrase 1 (Homo sapiens) (UniProt P00915); assay: Activation of human Carbonic anhydrase I, using histamine as standard
[2] = target: Carbonic anhydrase 2 (Homo sapiens) (UniProt P00918); assay: […] of human Carbonic anhydrase II, using histamine as standard
How it was run: (§1)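 Esterase assay: initial rates of 4-nitrophenyl acetate hydrolysis read at 400 nm, pH 7.40, 25 °C, substrate 2×10^-2 to 1×10^-6 M. Enzymes were recombinant human CA I (25 nM) and CA II (7 nM) expressed in E. coli BL21(DE3), and CA IV (33 nM) isolated from bovine lung microsomes. Activator and enzyme were preincubated 15 min at room temperature. Non-enzymatic hydrolysis was subtracted. KA is the mean of at least three determinations.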

[3] = target: T1, Carbonic anhydrase 4 (Bos taurus) (UniProt Q95323); assay: Bovine Carbonic anhydrase IV activity using histamine as standard
T1 sequence (whole entry): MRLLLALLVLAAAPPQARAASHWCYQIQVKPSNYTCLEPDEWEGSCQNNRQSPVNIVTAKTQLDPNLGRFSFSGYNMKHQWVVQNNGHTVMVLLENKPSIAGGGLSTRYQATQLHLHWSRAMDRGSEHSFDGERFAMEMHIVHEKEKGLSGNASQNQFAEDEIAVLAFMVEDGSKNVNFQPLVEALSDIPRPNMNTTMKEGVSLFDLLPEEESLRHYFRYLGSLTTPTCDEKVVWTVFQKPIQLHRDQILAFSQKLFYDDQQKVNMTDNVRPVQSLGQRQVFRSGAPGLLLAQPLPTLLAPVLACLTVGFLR
How it was run: as §1

Homo sapiens [4] = species on record: Homo sapiens; assay: Ex vivo carbonic anhydrase activation was measured after 60 min of incubation of lysed human erythrocyte; format: functional; set-up: concentration or dose not given beside the values
How it was run: (§2)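 Washed fresh human erythrocytes (Tris pH 7.40, 5 mM) were lysed in distilled water, then the supernatant was incubated with 5 μM activator at 37 °C for 30 or 60 min. CA activity (hCA I + hCA II) was read by esterase assay with 4-nitrophenyl acetate. Activity without activator was set as 100%; values are mean of n = 3.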

Homo sapiens [5] = species on record: Homo sapiens; assay: Ex vivo carbonic anhydrase activation was measured after 30 min of incubation of lysed human erythrocyte; format: functional; set-up: concentration or dose not given beside the values
How it was run: as §2

Carbonic anhydrase 1 (Homo sapiens), sequence (P00915 2-261 limits assumed): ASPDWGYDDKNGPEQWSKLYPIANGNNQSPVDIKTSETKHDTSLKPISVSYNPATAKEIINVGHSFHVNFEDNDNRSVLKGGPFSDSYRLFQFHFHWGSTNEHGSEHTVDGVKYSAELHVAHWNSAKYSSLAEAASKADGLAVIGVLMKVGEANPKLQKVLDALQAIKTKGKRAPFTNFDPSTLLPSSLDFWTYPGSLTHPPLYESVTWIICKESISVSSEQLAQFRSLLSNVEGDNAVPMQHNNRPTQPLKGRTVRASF

| Compound | KA [1] [µM] | KA [2] [µM] | KA [3] [µM] | CA activity (Homo sapiens [4]) [%] | CA activity (Homo sapiens [5]) [%] |
| --- | --- | --- | --- | --- | --- |
| CCCCc1cc(-c2ccccc2)cc(CCCC)[n+]1-c1nn[n-]n1 | 1.8 | 145 | 6.8 |  |  |
| CCc1cc(-c2ccccc2)cc(CC)[n+]1-c1nn[n-]n1 | 0.064 | 1.23 | 0.055 |  |  |
| Cc1cc(-c2ccccc2)cc(C)[n+]1-c1cc[nH]n1 | 0.035 | 0.359 | 0.017 |  |  |
| Cc1cc(C)[n+](-c2cc[nH]n2)c(-c2ccccc2)c1 | 0.875 | 83 | 1.68 |  |  |
| Cc1cc(-c2ccccc2)cc(-c2ccccc2)[n+]1-c1cc[nH]n1 | 0.64 | 96 | 1.85 |  |  |
| Cc1cc(C)[n+](-c2cc[nH]n2)c(C)c1C | 0.049 | 0.457 | 0.038 |  |  |
| Cc1cc(-c2ccccc2)cc(-c2ccccc2)[n+]1-c1nn[n-]n1 | 1.1 | 108 | 5.24 |  |  |
| CCCCc1cc(-c2ccccc2)cc(-c2ccccc2)[n+]1-c1nn[n-]n1 | 10.5 | > 150 | > 50 |  |  |
| c1ccc(-c2cc(-c3ccccc3)[n+](-c3cc[nH]n3)c(-c3ccccc3)c2)cc1 | 32 | > 150 | > 50 |  |  |
| Cc1cc(C)[n+](-c2ncc[nH]2)c(C)c1 | 0.036 | 0.347 | 0.021 |  |  |
| c1ccc(-c2cc(-c3ccccc3)[n+](-c3nn[n-]n3)c(-c3ccccc3)c2)cc1 | 41 | > 150 | > 50 |  |  |
| CCCc1cc(-c2ccccc2)cc(CCC)[n+]1-c1ncc[nH]1 | 0.247 | 48 | 0.62 |  |  |
| CCc1cc(-c2ccccc2)cc(CC)[n+]1-c1ncc[nH]1 | 0.018 | 0.144 | 0.009 |  |  |
| CCCc1cc(-c2ccccc2)cc(CCC)[n+]1-c1nn[n-]n1 | 2.12 | 136 | 1.55 |  |  |
| Cc1cc(C)[n+](-c2ncc[nH]2)c(-c2ccccc2)c1 | 0.36 | 59 | 0.975 |  |  |
| CC(C)c1cc(-c2ccccc2)cc(C(C)C)[n+]1-c1ncc[nH]1.[O-][Cl+3]([O-])([O-])[O-] | 0.012 | 0.095 | 0.006 | 298 | 256 |
| NCCc1c[nH]cn1 [HISTAMINE] | 2.1 | 125 | 41 | 130 | 121 |
| CC(C)c1cc(-c2ccccc2)cc(-c2ccccc2)[n+]1-c1ncc[nH]1 | 1.54 | 107 | 3.14 |  |  |
| CCc1cc(-c2ccccc2)cc(-c2ccccc2)[n+]1-c1nn[n-]n1 | 3.05 | 140 | 12.5 |  |  |
| CCCCc1cc(-c2ccccc2)cc(CCCC)[n+]1-c1ncc[nH]1 | 0.651 | 86 | 1.89 |  |  |
| c1ccc(-c2cc(-c3ccccc3)[n+](-c3ncc[nH]3)c(-c3ccccc3)c2)cc1 | 15 | > 150 | > 50 |  |  |
| CCc1cc(-c2ccccc2)cc(-c2ccccc2)[n+]1-c1ncc[nH]1 | 1.05 | 84 | 2.56 |  |  |
| CCCCc1cc(-c2ccccc2)cc(-c2ccccc2)[n+]1-c1ncc[nH]1 | 2.4 | 130 | 9.55 |  |  |
| CCCCc1cc(-c2ccccc2)cc(-c2ccccc2)[n+]1-c1cc[nH]n1 | 5.64 | > 150 | > 50 |  |  |
| CC(C)c1cc(-c2ccccc2)cc(-c2ccccc2)[n+]1-c1cc[nH]n1 | 2.5 | 130 | 5.29 |  |  |
| CCc1cc(-c2ccccc2)cc(-c2ccccc2)[n+]1-c1cc[nH]n1 | 2.34 | 118 | 3.41 |  |  |

Continued, in another order:

| KA [1] [µM] | KA [2] [µM] | KA [3] [µM] | Compound | CA activity (Homo sapiens [4]) [%] | CA activity (Homo sapiens [5]) [%] |
| --- | --- | --- | --- | --- | --- |
| 0.021 | 0.153 | 0.013 | Cc1cc(-c2ccccc2)cc(C)[n+]1-c1ncc[nH]1.[O-][Cl+3]([O-])([O-])[O-] | 233 | 192 |
| 1.35 | 75 | 1.2 | CCCc1cc(-c2ccccc2)cc(CCC)[n+]1-c1cc[nH]n1 |  |  |
| 0.038 | 0.264 | 0.016 | Cc1cc(C(C)C)[n+](-c2cc[nH]n2)c(C(C)C)c1 |  |  |
| 1.76 | 140 | 2.59 | CCCCc1cc(-c2ccccc2)cc(CCCC)[n+]1-c1cc[nH]n1 |  |  |
| 2.87 | 134 | 10.1 | CC(C)c1cc(-c2ccccc2)cc(-c2ccccc2)[n+]1-c1nn[n-]n1 |  |  |
| 0.052 | 0.48 | 0.045 | Cc1cc(C)[n+](-c2cc[nH]n2)c(C)c1 |  |  |
| 0.037 | 0.412 | 0.033 | Cc1c2cc(c(C)[n+]1-c1cc[nH]n1)CCCCCCCCC2 |  |  |
| 0.022 | 0.305 | 0.02 | Cc1c2cc(c(C)[n+]1C1=NCC=N1)CCCCCCCCC2 |  |  |
| 0.024 | 0.13 | 0.008 | Cc1cc(C(C)C)[n+](-c2ncc[nH]2)c(C(C)C)c1 |  |  |
| 0.076 | 1.39 | 0.063 | Cc1cc(-c2ccccc2)cc(C)[n+]1-c1nn[n-]n1 |  |  |
| 0.021 | 0.155 | 0.008 | CC(C)c1cc(-c2ccccc2)cc(C(C)C)[n+]1-c1cc[nH]n1.[O-][Cl+3]([O-])([O-])[O-] | 234 | 189 |
| 4.21 | > 150 | 15.5 | CCCc1cc(-c2ccccc2)cc(-c2ccccc2)[n+]1-c1nn[n-]n1 |  |  |
| 1.9 | 130 | 5.76 | CCCc1cc(-c2ccccc2)cc(-c2ccccc2)[n+]1-c1ncc[nH]1 |  |  |
| 0.05 | 1.15 | 0.012 | CC(C)c1cc(-c2ccccc2)cc(C(C)C)[n+]1-c1nn[n-]n1 | 212 | 173 |
| 0.027 | 0.306 | 0.015 | CCc1cc(-c2ccccc2)cc(CC)[n+]1-c1cc[nH]n1 |  |  |
| 0.303 | 62 | 1.24 | Cc1cc(-c2ccccc2)cc(-c2ccccc2)[n+]1-c1ncc[nH]1 |  |  |
| 2.78 | 135 | 8.23 | CCCc1cc(-c2ccccc2)cc(-c2ccccc2)[n+]1-c1cc[nH]n1 |  |  |
